# Source: ChEMBL document CHEMBL4689842, “EUbOPEN Chemogenomics Library wave 1” (2021)
# Where “and” joins values, the source holds several entries; their conditions need not be identical. Equal values may be shown once.
# System: HEK-293T
# Experiment: Multiplex assay against HEK293T;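 for Population Tubulin-Different-Phenotype (%): share of the cells with healthy nuclei that show this phenotype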
# Assay type: toxicity, cell-based
# Details: human
# Method in brief: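 Compound was added to live cells that had been stained at seeding with Hoechst33342, BioTracker Green Microtubule Cytoskeleton Dye, MitoTracker Red and Annexin V Alexa Fluor 680, and imaging followed on a CQ1 microscope at 37°C and 5% CO2. CellPathfinder machine-learning gating divided cells into Hoechst high-intensity objects or normal cells, normal cells into healthy, pyknosed or fragmented nuclei, and pyknosed cells into mitotic or apoptotic. Tubulin, mitochondrial-mass and membrane-permeability phenotypes are per cents of healthy-nucleus cells.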
# [1] = 12 h, 1 µM, compound concentration 1 uM, replicate 1
# [2] = 12 h, 1 µM, compound concentration 1 uM, replicate 2
# [3] = 12 h, 10 µM, compound concentration 10 uM, replicate 1
# [4] = 12 h, 10 µM, compound concentration 10 uM, replicate 2
# [5] = 24 h, 1 µM, compound concentration 1 uM, replicate 1
# [6] = 24 h, 1 µM, compound concentration 1 uM, replicate 2
# [7] = 24 h, 10 µM, compound concentration 10 uM, replicate 1
# [8] = 24 h, 10 µM, compound concentration 10 uM, replicate 2
# [9] = 48 h, 10 µM, compound concentration 10 uM, replicate 1
# [10] = 48 h, 10 µM, compound concentration 10 uM, replicate 2
smiles,measurement,setting,value
NC(=O)Nc1cc(-c2cccc(F)c2)sc1C(=O)N[C@H]1CCCNC1 [AZD-7762],Population Fragmented Nuclei (%),[1],18%
same,Population Healthy Nuclei (%),[1],54%
same,Population Hoechst High Intensity Objects (%),[1],13%
same,Population Mitochondria Different-Phenotype (%),[1],5%
same,Population Normal (%),[1],86%
same,Population Pyknosed Nuclei (%),[1],26%
same,Population Tubulin-Different-Phenotype (%),[1],3%
same,Total Cell Count,[1],661
same,Population Apoptotic (%),[2],18%
same,Population Fragmented Nuclei (%),[2],6%
same,Population Healthy Nuclei (%),[2],73%
same,Population Hoechst High Intensity Objects (%),[2],5%
same,Population Membrane Permeable-Phenotype (%),[2],5%
same,Population Mitochondria Different-Phenotype (%),[2],20%
same,Population Mitotic Cells (%),[2],81%
same,Population Normal (%),[2],94%
same,Population Pyknosed Nuclei (%),[2],19%
same,Population Tubulin-Different-Phenotype (%),[2],25%
same,Total Cell Count,[2],1132
same,Population Fragmented Nuclei (%),[3],28% and 23%
same,Population Hoechst High Intensity Objects (%),[3],18% and 14%
same,Population Membrane Permeable-Phenotype (%),[3],5% and 4%
same,Population Normal (%),[3],81% and 85%
same,Population Pyknosed Nuclei (%),[3],59% and 21%
same,Population Apoptotic (%),[4],27% and 9%
same,Population Fragmented Nuclei (%),[4],8% and 10%
same,Population Healthy Nuclei (%),[4],28% and 66%
same,Population Hoechst High Intensity Objects (%),[4],4% and 2%
same,Population Membrane Permeable-Phenotype (%),[4],0% and 3%
same,Population Mitochondria Different-Phenotype (%),[4],30% and 18%
same,Population Mitotic Cells (%),[4],72% and 90%
same,Population Normal (%),[4],95% and 97%
same,Population Pyknosed Nuclei (%),[4],63% and 22%
same,Population Tubulin-Different-Phenotype (%),[4],14% and 21%
same,Population Apoptotic (%),[5],19%
same,Population Fragmented Nuclei (%),[5],18%
same,Population Healthy Nuclei (%),[5],42%
same,Population Hoechst High Intensity Objects (%),[5],12%
same,Population Membrane Permeable-Phenotype (%),[5],9%
same,Population Mitochondria Different-Phenotype (%),[5],7%
same,Population Mitotic Cells (%),[5],80%
same,Population Normal (%),[5],87%
same,Population Pyknosed Nuclei (%),[5],38%
same,Population Tubulin-Different-Phenotype (%),[5],14%
same,Total Cell Count,[5],632
same,Population Apoptotic (%),[6],35%
same,Population Fragmented Nuclei (%),[6],8%
same,Population Healthy Nuclei (%),[6],39%
same,Population Hoechst High Intensity Objects (%),[6],6%
same,Population Membrane Permeable-Phenotype (%),[6],8%
same,Population Mitochondria Different-Phenotype (%),[6],33%
same,Population Mitotic Cells (%),[6],64%
same,Population Normal (%),[6],93%
same,Population Pyknosed Nuclei (%),[6],51%
same,Population Tubulin-Different-Phenotype (%),[6],62%
same,Total Cell Count,[6],1019
same,Population Apoptotic (%),[7],26% and 66%
same,Population Fragmented Nuclei (%),[7],22% and 33%
same,Population Hoechst High Intensity Objects (%),[7],13% and 14%
same,Population Membrane Permeable-Phenotype (%),[7],8% and 0%
same,Population Mitotic Cells (%),[7],73% and 33%
same,Population Normal (%),[7],86% and 85%
same,Population Pyknosed Nuclei (%),[7],36% and 58%
same,Population Tubulin-Different-Phenotype (%),[7],36% and 50%
same,Population Apoptotic (%),[8],52% and 23%
same,Population Fragmented Nuclei (%),[8],12% and 17%
same,Population Hoechst High Intensity Objects (%),[8],6% and 5%
same,Population Membrane Permeable-Phenotype (%),[8],10%
same,Population Mitochondria Different-Phenotype (%),[8],20% and 48%
same,Population Mitotic Cells (%),[8],47% and 76%
same,Population Normal (%),[8],93% and 95%
same,Population Pyknosed Nuclei (%),[8],80% and 47%
same,Population Tubulin-Different-Phenotype (%),[8],30% and 63%
same,Population Apoptotic (%),[9],75%
same,Population Fragmented Nuclei (%),[9],43%
same,Population Healthy Nuclei (%),[9],3%
same,Population Hoechst High Intensity Objects (%),[9],21%
same,Population Membrane Permeable-Phenotype (%),[9],0%
same,Population Mitochondria Different-Phenotype (%),[9],100%
same,Population Mitotic Cells (%),[9],25%
same,Population Normal (%),[9],78%
same,Population Pyknosed Nuclei (%),[9],53%
same,Population Tubulin-Different-Phenotype (%),[9],0%
same,Total Cell Count,[9],191
same,Population Fragmented Nuclei (%),[10],13%
same,Population Healthy Nuclei (%),[10],12%
same,Population Hoechst High Intensity Objects (%),[10],8%
same,Population Membrane Permeable-Phenotype (%),[10],5%
same,Population Mitochondria Different-Phenotype (%),[10],66%
same,Population Mitotic Cells (%),[10],24%
same,Population Normal (%),[10],91%
same,Population Pyknosed Nuclei (%),[10],74%
same,Population Tubulin-Different-Phenotype (%),[10],61%
same,Total Cell Count,[10],161
